# Results pooled from the literature.
# Each line is one published result; the experiments were not run side by side.
# Oprm1: Mu-type opioid receptor (Oprm1, Mus musculus, UniProt P42866)
# PFF0160c: Dihydroorotate dehydrogenase (quinone), mitochondrial (PFF0160c, Plasmodium falciparum, UniProt Q08210)
# SIGMAR1: Sigma non-opioid intracellular receptor 1 (SIGMAR1, Homo sapiens, UniProt Q99720)
# Nectin-4: Nectin-4 (Homo sapiens, UniProt Q96NY8)
Structure (SMILES),target,test,measurement,value
O=C(N[C@H]1C=C[C@@]2(O)[C@H]3Cc4ccc(O)c5c4[C@@]2(CCN3CC2CC2)[C@H]1O5)c1c[nH]c2cccnc12,Oprm1,"ligand displacement, radioligand",Ki,0.56 nM
Cc1noc(-c2cccs2)c1C(=O)NCCc1cccc(Cl)c1,PFF0160c,"enzyme activity, inhibitor, absorbance",IC50,689 nM
CN(C)CCC(c1ccc(Cl)cc1)c1ccccn1 (stereo not drawn),SIGMAR1,"ligand displacement, radioligand",Ki,1310 nM
CCCC[C@@H]1NC(=O)[C@H](Cc2ccc(O)cc2)NC(=O)[C@@H]2CCCN2C(=O)[C@H](CC(=O)O)NC(=O)[C@H](C)NC(=O)[C@H](Cc2ccccc2)NC(=O)[C@@H]2CSCCC(=O)N3CN(CN(C3)C(=O)CCSC[C@@H](C(=O)N[C@@H](CNC(=O)CCOCCOCCOCCOCCOCCn3cc(CCC(=O)N[C@H]4CSCCC(=O)N5CN6CN(C5)C(=O)CCSC[C@H](NC(=O)[C@@H](CC(=O)O)NC(=O)[C@H](Cc5cccc7ccccc57)NC(=O)[C@@H]5CCCN5C4=O)C(=O)N[C@@H](CCSC)C(=O)N[C@@H](CCCCNC(=N)N)C(=O)N[C@@H](CC(=O)O)C(=O)N[C@@H](Cc4c[nH]c5ccccc45)C(=O)N[C@@H](CO)C(=O)N[C@@H]([C@@H](C)O)C(=O)N4CCC[C@H]4C(=O)N4C[C@H](O)C[C@H]4C(=O)N[C@@H](Cc4c[nH]c5ccccc45)C(=O)N[C@H](C(N)=O)CSCCC6=O)nn3)C(N)=O)NC1=O)C(=O)CCSC[C@H](NC(C)=O)C(=O)N[C@@H](CC(C)(C)C)C(=O)N1CCC[C@H]1C(=O)N[C@@H](CCC(=O)O)C(=O)N[C@H](C)C(=O)N1CCC[C@H]1C(=O)N[C@@H](Cc1ccc(O)cc1)C(=O)N2,Nectin-4,"binding, SPR",Kd,1.1 nM
O=C(N[C@H]1C=C[C@@]2(O)[C@H]3Cc4ccc(O)c5c4[C@@]2(CCN3CC2CC2)[C@H]1O5)c1c[nH]c2ncccc12,Oprm1,"ligand displacement, radioligand",Ki,1.14 nM
CC(C)C(NC(=O)Cc1cccc2ccccc12)C(=O)Nc1cccc(C#N)c1 (stereo not drawn),PFF0160c,"enzyme activity, inhibitor, absorbance",IC50,1550 nM
COc1cc2c(cc1OC)CN(CCc1ccc(NC(=O)c3cc(OC)c(OC)cc3NC(=O)c3cnc4ccccc4c3)cc1)CC2,SIGMAR1,"ligand displacement, radioligand",Ki,472 nM
COCC(C)n1c(SCC(=O)Nc2cc(C(F)(F)F)ccc2Cl)nc2ccccc2c1=O (stereo not drawn),PFF0160c,"enzyme activity, inhibitor, absorbance",IC50,626 nM
O=C(N[C@H]1C=C[C@@]2(O)[C@H]3Cc4ccc(O)c5c4[C@@]2(CCN3CC2CC2)[C@H]1O5)c1c[nH]c2ccncc12,Oprm1,"ligand displacement, radioligand",Ki,0.7 nM
CCCC[C@@H]1NC(=O)[C@H](Cc2ccc(O)cc2)NC(=O)[C@@H]2CCCN2C(=O)[C@H](CC(=O)O)NC(=O)[C@H](C)NC(=O)[C@H](Cc2ccccc2)NC(=O)[C@@H]2CSCCC(=O)N3CN(CN(C3)C(=O)CCSC[C@H](NC(C)=O)C(=O)N[C@@H](CC(C)(C)C)C(=O)N3CCC[C@H]3C(=O)N[C@@H](CCC(=O)O)C(=O)N[C@H](CCCCNC(=O)CCc3cn(CCOCCOCCOCCN(CCOCCOCCOCCC(=O)N[C@H]4CSCCC(=O)N5CN6CN(C5)C(=O)CCSC[C@H](NC(=O)[C@@H](CC(=O)O)NC(=O)[C@H](Cc5cccc7ccccc57)NC(=O)[C@@H]5CCCN5C4=O)C(=O)N[C@@H](CCSC)C(=O)N[C@@H](CCCCNC(=N)N)C(=O)N[C@@H](CC(=O)O)C(=O)N[C@@H](Cc4c[nH]c5ccccc45)C(=O)N[C@@H](CO)C(=O)N[C@@H]([C@@H](C)O)C(=O)N4CCC[C@H]4C(=O)N4C[C@H](O)C[C@H]4C(=O)N[C@@H](Cc4c[nH]c5ccccc45)C(=O)N[C@H](C(N)=O)CSCCC6=O)CCOCCOCCOCCn4cc(CCC(=O)NCCCC[C@H]5NC(=O)[C@H](CCC(=O)O)NC(=O)[C@@H]6CCCN6C(=O)[C@H](CC(C)(C)C)NC(=O)[C@@H](NC(C)=O)CSCCC(=O)N6CN7CN(C6)C(=O)CCSC[C@H](NC(=O)[C@H](Cc6ccc(O)cc6)NC(=O)[C@@H]6CCCN6C5=O)C(=O)N[C@@H](Cc5ccccc5)C(=O)N[C@@H](C)C(=O)N[C@@H](CC(=O)O)C(=O)N5CCC[C@H]5C(=O)N[C@@H](Cc5ccc(O)cc5)C(=O)N[C@@H](CCCC)C(=O)N[C@H](C(N)=O)CSCCC7=O)nn4)nn3)C(=O)N3CCC[C@H]3C(=O)N[C@@H](Cc3ccc(O)cc3)C(=O)N2)C(=O)CCSC[C@@H](C(N)=O)NC1=O,Nectin-4,"binding, SPR",Kd,3.9 nM
COc1cc(Nc2ccnc3cc(-c4ccncc4)ccc23)cc(OC)c1OC,"Dihydroorotate dehydrogenase (quinone), mitochondrial (PFF0160c, Plasmodium falciparum, UniProt Q08210, E182D)","enzyme activity, inhibitor, absorbance",IC50,1510 nM
CCCC[C@@H]1NC(=O)[C@H](Cc2ccc(O)cc2)NC(=O)[C@@H]2CCCN2C(=O)[C@H](CC(=O)O)NC(=O)[C@H](C)NC(=O)[C@H](Cc2ccccc2)NC(=O)[C@@H]2CSCCC(=O)N3CN(CN(C3)C(=O)CCSC[C@@H](C(=O)N[C@@H](C)C(N)=O)NC1=O)C(=O)CCSC[C@H](NC(C)=O)C(=O)N[C@@H](CC(C)(C)C)C(=O)N1CCC[C@H]1C(=O)N[C@@H](CCC(=O)O)C(=O)N[C@H](CCCCNC(=O)CCc1cn(CCOCCOCCOCCOCCOCCC(=O)N[C@H]3CSCCC(=O)N4CN5CN(C4)C(=O)CCSC[C@H](NC(=O)CNC(=O)[C@H](Cc4ccccc4)NC(=O)[C@@H]4CCCN4C3=O)C(=O)N[C@@H](CCSC)C(=O)N[C@@H](CCCCNC(=N)N)C(=O)N[C@@H](CC(=O)O)C(=O)N[C@@H](Cc3c[nH]c4ccccc34)C(=O)N[C@@H](CO)C(=O)N[C@@H]([C@@H](C)O)C(=O)N3CCC[C@H]3C(=O)N3C[C@H](O)C[C@H]3C(=O)N[C@@H](Cc3c[nH]c4ccccc34)C(=O)N[C@H](C(N)=O)CSCCC5=O)nn1)C(=O)N1CCC[C@H]1C(=O)N[C@@H](Cc1ccc(O)cc1)C(=O)N2,Nectin-4,"binding, SPR",Kd,14 nM
O=C(N[C@@H]1C=C[C@@]2(O)[C@H]3Cc4ccc(O)c5c4[C@@]2(CCN3CC2CC2)[C@H]1O5)c1n[nH]c2ccccc12,Oprm1,"ligand displacement, radioligand",Ki,0.32 nM
COc1cc2nc(N3CCCN(C)CC3)nc(NC3CCN(Cc4ccccc4)CC3)c2cc1OC,SIGMAR1,"ligand displacement, radioligand",Ki,> 10000 nM
CCCC[C@@H]1NC(=O)[C@H](Cc2ccc(O)cc2)NC(=O)[C@@H]2CCCN2C(=O)[C@H](CC(=O)O)NC(=O)[C@H](C)NC(=O)[C@H](Cc2ccccc2)NC(=O)[C@@H]2CSCCC(=O)N3CN(CN(C3)C(=O)CCSC[C@@H](C(=O)N[C@@H](CNC(=O)CCc3cn(CCOCCOCCOCCOCCOCCOCCOCCOCCOCCOCCOCCOCCOCCOCCOCCOCCOCCOCCOCCOCCOCCOCCOCCNC(=O)N[C@H]4CSCCC(=O)N5CN6CN(C5)C(=O)CCSC[C@H](NC(=O)[C@@H](CC(=O)O)NC(=O)[C@H](Cc5cccc7ccccc57)NC(=O)[C@@H]5CCCN5C4=O)C(=O)N[C@@H](CCSC)C(=O)N[C@@H](CCCCNC(=N)N)C(=O)N[C@@H](CC(=O)O)C(=O)N[C@@H](Cc4c[nH]c5ccccc45)C(=O)N[C@@H](CO)C(=O)N[C@@H]([C@@H](C)O)C(=O)N4CCC[C@H]4C(=O)N4C[C@H](O)C[C@H]4C(=O)N[C@@H](Cc4c[nH]c5ccccc45)C(=O)N[C@H](C(N)=O)CSCCC6=O)nn3)C(N)=O)NC1=O)C(=O)CCSC[C@H](NC(=O)[C@H](C)NC(C)=O)C(=O)N[C@@H]([C@@H](C)CC)C(=O)N[C@@H](CCC(=O)O)C(=O)N[C@@H](CCC(=O)O)C(=O)NCC(=O)N[C@@H](CCC(N)=O)C(=O)N[C@@H](Cc1ccc(O)cc1)C(=O)N2,Nectin-4,"binding, SPR",Kd,1.8 nM
